We go through four molecules from PMC4258842 (Nature communications, 2014).

“Also recorded” adds a separate entry of the source.

In series [1] the test system is MCF-7 breast cancer cells. In words: 72 h growth inhibition in MCF-7 cells. In kind it is cell-based. Conditions: Homo sapiens, MCF7, 72 h, read-out: GI50 (50% growth inhibition). In outline:
(§1)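 Cell lines came from ECACC. MCF-7 and MDA-MB-231 were grown in DMEM + 10% FBS, and PEO-1 in RPMI + 10% FBS. Cells were exposed to test compound for 72 h. GI50 is the concentration giving 50% growth inhibition.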

For series [2], the target named is T1, FOXM1 DBD-DNA interaction (Homo sapiens, UniProt Q08050).
T1 sequence (Q08050 222-360): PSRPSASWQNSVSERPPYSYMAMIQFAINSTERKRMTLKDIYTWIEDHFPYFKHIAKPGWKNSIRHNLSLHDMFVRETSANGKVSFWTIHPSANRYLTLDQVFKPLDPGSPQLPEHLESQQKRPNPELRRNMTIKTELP
In words: EMSA displacement of FOXM1 DBD-DNA interaction. In kind it is binding. The method, boiled down:
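The DNA-binding domain of human FOXM1c was expressed as a GST fusion in E. coli BL21(DE3), induced with 1 mM IPTG at 18°C overnight. DBD (750 nM final) was preincubated with test compound 1.5 h at RT. FAM-labelled 16-bp consensus dsDNA (15 nM final) was added for 15 min. Samples ran on 6% retardation gels and were imaged by fluorescence.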
A general note: In EMSA bound probe runs differently from free probe, usually more slowly.

The test system of series [3] is MDA-MB-231 ER-negative breast cancer cells. Kind of series: Cell viability assay, MDA-MB-231 cells. Format: cell-based. To be noted: Homo sapiens, MDA-MB-231, 72 h. In outline:
as §1

In series [4] the test system is genes with FOXM1 promoter occupancy (ENCODE ChIP-seq, MCF-7). Format: cell-based, human. To be noted: ENCODE ChIP-seq datasets. The method, boiled down:
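Differentially expressed genes at 3 h were defined as FDR < 0.01 and logFC > 0.3 […]. ENCODE FOX-family ChIP-seq peaks (MACS) shared by both duplicates were mapped to promoters (−2000 to +100 bp of TSS). Proportions were compared by chi-squared test. Temporal clusters came from fuzzy c-means (9 clusters, fuzzification 1.35) on 1552 genes with abs(logFC) > 0.75.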

In the next series the test system is FOXM1 in MCF-7 cells. Kind of series: Western blot of total lysate and chromatin fraction of treated MCF-7 cells. To be noted: 6 h, 20 μM. Format: cell-based, human. In outline: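 MCF-7 cells were treated 6 h with test compound or DMSO. Whole-cell RIPA lysates and isolated chromatin pellets (sonicated in Laemmli buffer) ran on 8–16% Tris-glycine gels. Blots were probed overnight at 4°C with anti-FOXM1 (1:1000), actin (1:5000) or histone H3 (1:10000), then with IR-dye secondaries. FOXM1 was quantified relative to actin (lysate) or H3 (chromatin).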

For series [5], the system named is PEO-1 ovarian cancer cells. Kind of series: Cell viability assay, PEO-1 cells. To be noted: Homo sapiens, PEO1, 72 h. In kind it is cell-based. In outline:
as §1

Series [6] concerns FOXM1 occupancy at CCNB1 and CDC25B gene promoters. Kind of series: FOXM1 ChIP followed by qRT-PCR in MCF-7 cells. Conditions: 6 h treatment. In kind it is cell-based, human. The method, boiled down: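 MCF-7 cells at 70% confluence were treated 6 h with test compound or DMSO. Cells were crosslinked with 1% formaldehyde 10 min at RT, quenched with glycine, lysed and sonicated. Immunoprecipitation used 3 μg rabbit polyclonal anti-FOXM1 on protein-A beads overnight, with elution at 65°C for 16 h. SYBR qPCR (40 cycles) amplified CDC25B and CCNB1 promoters. Enrichment was normalized to a cyclin D1 intergenic control region.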
In general terms: In qPCR the cycle at which signal appears reflects the starting amount.

Series [7] relates to CDC25B expression in PEO-1 cells. In words: CDC25B expression in PEO-1 cells. Format: cell-based, human. To be noted: 3 h treatment. In outline: (§2)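 MDA-MB-231 (DMEM + 10% FBS) or PEO-1 (RPMI + 10% FBS) cells were exposed to test compound for 3 h. CDC25B transcript was measured by qRT-PCR with commercial gene-specific primer sets, with ACTB and YWHAZ primer sets also run.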
Series [8] concerns FOXM1 target gene transcripts in MCF-7 cells. In words: RNA-seq differential expression in MCF-7 cells. In kind it is cell-based, human. Conditions: 6 h. The method, boiled down: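 MCF-7 cells were treated for 3, 6 or 9 h, in three replicates per time point, against 0 h controls. TruSeq libraries gave 100-nt single-end reads, which were adapter/quality trimmed, aligned to hg19 and counted per gene. Differential expression used the edgeR exact test with library-size (CPM) normalization, and FDR < 0.01 counted as significant.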

The subject of series [9] is CDC25B expression in MDA-MB-231 cells. In words: CDC25B expression in MDA-MB-231 cells. Format: cell-based, human. Conditions: 3 h treatment. In outline: as §2
The next series deals with 20S proteasome. In words: 20S proteasome activity assay. Conditions: 10 μM inhibitor, 37°C, 90 m. Format: biochemical. The method, boiled down:
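Recombinant 20S proteasome with an AMC-linked peptide substrate that fluoresces on cleavage. Substrate dilution of 1:200 was chosen from an AMC standard curve. Test compound at 10 μM or DMSO control was mixed with enzyme and substrate and incubated 90 min at 37°C. Fluorescence was read at 380/460 nm and normalized to DMSO, with MG-132 as reference inhibitor.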

Series [10] deals with T2, FOXM1 DBD (GST fusion) (Homo sapiens, UniProt Q08050 222-360).
T2 sequence: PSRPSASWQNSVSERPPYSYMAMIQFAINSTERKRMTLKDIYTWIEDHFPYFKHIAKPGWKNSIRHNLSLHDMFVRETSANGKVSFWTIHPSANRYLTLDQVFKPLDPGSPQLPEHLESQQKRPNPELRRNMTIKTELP
In words: EMSA.

In series [11] the target is T2, FOXM1 DBD (GST fusion). Kind of series: fluorescence polarization. In general terms: Polarisation of emitted light reports the rotation of a fluorescent probe.
Series [12] deals with T3, FOXM1 full length (FOXM1c, GST fusion) (Homo sapiens, UniProt Q08050 1-763).
T3 sequence: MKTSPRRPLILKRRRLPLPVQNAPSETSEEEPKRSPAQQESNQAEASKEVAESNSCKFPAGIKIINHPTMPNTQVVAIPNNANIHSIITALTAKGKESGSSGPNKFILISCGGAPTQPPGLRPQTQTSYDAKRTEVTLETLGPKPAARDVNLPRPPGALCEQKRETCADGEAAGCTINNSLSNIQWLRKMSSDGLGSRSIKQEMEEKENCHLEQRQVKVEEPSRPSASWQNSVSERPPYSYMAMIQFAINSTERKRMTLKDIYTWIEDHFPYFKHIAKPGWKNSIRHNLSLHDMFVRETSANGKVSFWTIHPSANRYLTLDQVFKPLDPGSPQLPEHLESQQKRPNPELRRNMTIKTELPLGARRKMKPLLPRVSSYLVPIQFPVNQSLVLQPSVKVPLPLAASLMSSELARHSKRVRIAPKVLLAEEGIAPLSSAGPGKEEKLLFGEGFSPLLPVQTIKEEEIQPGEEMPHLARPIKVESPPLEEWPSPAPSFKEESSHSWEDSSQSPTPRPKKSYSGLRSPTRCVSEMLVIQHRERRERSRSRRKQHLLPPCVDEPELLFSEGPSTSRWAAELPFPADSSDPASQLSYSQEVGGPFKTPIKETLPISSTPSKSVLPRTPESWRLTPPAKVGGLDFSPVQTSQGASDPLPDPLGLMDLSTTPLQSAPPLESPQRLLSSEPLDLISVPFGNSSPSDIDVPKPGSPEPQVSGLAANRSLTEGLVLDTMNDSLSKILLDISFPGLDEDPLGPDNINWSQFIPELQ
Kind of series: fluorescence polarization.

For series [13], the target named is T2, FOXM1 DBD (GST fusion). Kind of series: fluorescence polarization. This is another data set of the same source.
Series [14] addresses T2, FOXM1 DBD (GST fusion). In words: competition.

Consider `C=C(NC(=O)C(=C)NC(=O)c1csc(C2=N[C@@H]3c4csc(n4)[C@H]4NC(=O)c5csc(n5)[C@H]([C@](C)(O)[C@@H](C)O)NC(=O)[C@H]5CSC(=N5)/C(=C/C)NC(=O)[C@H]([C@@H](C)O)NC(=O)c5csc(n5)[C@]3(CC2)NC(=O)[C@H](C)NC(=O)C(=C)NC(=O)[C@H](C)NC(=O)[C@H]([C@@H](C)CC)N[C@@H]2C=Cc3c([C@H](C)O)cc(nc3[C@H]2O)C(=O)O[C@@H]4C)n1)C(N)=O` [thiostrepton, reference compound], for which the GI50 (as a rule, the concentration that inhibits growth by half) in [1] was 2.7 µM. Besides, the IC50 (as a rule, the concentration that inhibits the measured activity by half) in series [2] stood at 45 ± 16.4 µM.
For the molecule `Nc1c(C(=O)Nc2ccc(F)cc2)sc2nc(-c3cccs3)cc(C(F)(F)F)c12` [FDI-6, 3-amino-N-(4-fluorophenyl)-6-(thiophen-2-yl)-4-(trifluoromethyl)thieno[2,3-b]pyridine-2-carboxamide], growth in series [3] was halved (GI50) at 21.8 µM. Moreover, in series [1], the concentration for 50% growth inhibition (GI50) was 18 ± 3 µM. Moreover, the “enrichment of differentially expressed genes for promoter occupancy of other FOX transcription factors (FOXA1, FOXA2, FOXP2)” value in series [4] is “did not show enrichment”. Also, the “decrease of chromatin bound FOXM1” value in the series with FOXM1 in MCF-7 cells (MCF-7 cells, normalized to Histone H3) is around 50%. For the same molecule, the “overall amount of FOXM1 protein” value with FOXM1 in MCF-7 cells (MCF-7 total lysate, normalized to Actin) is given as “unaffected”. In series [5], this molecule gave a concentration for 50% growth inhibition (GI50) of 18.1 µM. In addition, in series [6], the “change in FOXM1 occupancy at CCNB1 gene promoter” value is recorded as −0.68 log2 fold and the “change in FOXM1 occupancy at CDC25B gene promoter” value is on record as −0.64 log2 fold. The CDC25B expression result in series [7] is “down-regulates”. In addition, in series [8], the AURKA transcript change is on record as −0.83 log2 fold change, the CCNA2 transcript change is on record as −0.65 log2 fold change, the CCNB1 transcript change is −0.86 log2 fold change and the CDKN3 transcript change is reported as −0.739 log2 fold change. In series [8], this molecule gave a CENPA transcript change of −0.61 log2 fold change, a KIF20A transcript change of −1.22 log2 fold change, an NEK2 transcript change of −0.86 log2 fold change and a PLK1 transcript change of −0.92 log2 fold change. For the same molecule, the CDC25B expression entry in series [9] was “down-regulates”. Moreover, the IC50 in [2] amounted to 22.5 ± 12.3 µM. In the series with 20S proteasome, the “inhibition of the 20S proteasome” value was “did not inhibit; also recorded: inactive”.

B1: FOXM1 consensus DNA probe, 16 bp (dsDNA)
DNA 1: AAACAAACAAACAATC
DNA 2: GATTGTTTGTTTGTTT
With B1, the Kd (as a rule, the free concentration of one partner at which half of the binding sites on the other are occupied at equilibrium, for simple one-to-one binding) turned out to be 301 ± 21 nM with FOXM1 DBD (GST fusion) [10], 158 nM with FOXM1 DBD (GST fusion) [11], 300 ± 64 nM in series [12] and 224 ± 30 nM with FOXM1 DBD (GST fusion) [13].

B2: unlabeled FOXM1 consensus DNA, 16 bp (dsDNA)
DNA 1: AAACAAACAAACAATC
DNA 2: GATTGTTTGTTTGTTT
With B2, in the series with FOXM1 DBD (GST fusion) [14], the 50% inhibitory concentration (IC50) came out at 57 ± 5 nM.
